Data on 14 molecules can be found in PubChem BioAssay.

Assay [1] can be described thus: inhibitors of TNFa-induced NFkB p65 translocation, primary screen, imaging, HUVEC, MLSMR starter and 10KST1 sets (AID 438;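 active = inhibition above 20% together with a positive visual image hit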;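 note: compound added about 3h40 before a 20 min TNFalpha stimulation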;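 for inhibition: signal is the nuclear over cytoplasmic p65 intensity ratio per well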). The settings on record: HUVEC TNFa-induced p65 nuclear translocation; cell count: measured here: nuclei count (cytotoxicity indicator), at 2.08 µM; inhibition: at 2 µM, stronger effect = higher value, 0% TNFa-plus-vehicle, 100% no-TNFa wells.
Assay [2] is described as follows: reduction of polyQ htt aggregates in cells – imaging, exon1htt(103Q)mCFP cells, high-content imaging, primary screen (AID 483).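 For nuclei count: percent of the per-plate median nuclei count of sample wells.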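 Note: compound exposure lasted 3 days before fixation.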 As to conditions: exon1htt(103Q)mCFP cell line, aggregate imaging, at 2 µM; inhibition of aggregation: stronger effect = higher value; nuclei count: measured here: cell count, toxicity.
Assay [3] in a line: endothelial E-selectin expression blockers – imaging, HUVEC, immunofluorescence, MLSMR starter and 10KST1 sets, primary screen (AID 487;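 active = visually confirmed hit in the image check and inhibition above 20%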;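 for inhibition: signal is fraction of cell area covered by stained E-selectin grains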;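 for nuclei count: 100% = median nuclei count of all wells on the same plate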). The settings on record: HUVEC TNFalpha-induced E-selectin immunofluorescence imaging, at 2 µM; inhibition: stronger effect = higher value; nuclei count: measured here: cell number, toxicity.
Assay [4] addresses Voltage-gated potassium channel subunit beta-2 (Rattus norvegicus) (UniProt P62483). Nature of the assay: inhibitors of rat Kvbeta2 reductase activity – biochemical, NADPH fluorescence, primary screen (AID 622;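 active = fluorescence slope higher than the sample average by over 3 SD, cut at about -0.22 in these data, passing the limit was not always enough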;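 note: slope of raw intensity against log time taken from 70 to 1610 s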). The settings on record: recombinant KvBeta, 4-cyanobenzaldehyde reduction, at 10 µM, stronger effect = higher value.
For assay [5] the target is unchanged. Nature of the assay: enhancers of rat Kvbeta2 NADPH turnover – biochemical, NADPH fluorescence, primary screen (AID 623;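 active = NADPH fluorescence slope more negative than the mean of all samples by about 3 SD, 99.7% confidence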;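 note: fluorescence intensity change per second fitted from 20 to 320 s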). The settings on record: Recombinant KvBeta, NADPH fluorescence decrease slope, 10 min; at 10 µM; stronger effect = lower value.
Assay [6] concerns the target Muscarinic acetylcholine receptor M4 (Homo sapiens) (UniProt P08173). Nature of the assay: M4-linked GIRK flux change, two-sided – cell-based, HEK293 M4/GIRK, thallium flux, BTC-AM, M4 allosteric agonist project, primary screen (AID 625;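 active = fluorescence slope after compound addition differing from the mean of all tested samples at 99.7% confidence, mostly higher but some lower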;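 note: thallium influx through GIRK channels coupled to M4 in HEK293 cells with BTC-AM dye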). The settings on record: at 10 µM, actives lie on both sides. The procedure, abridged:
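Material: M4/GIRK1/GIRK2 stable HEK293 cell line. Medium: pH 7.3 thallium assay buffer. Dosing: single compound concentration, 10 µM final. Schedule: 1 h dye loading, 2 min kinetic read. Measured by: kinetic fluorescence with BTC-AM dye. Read-out: post-addition slope, 15–24 s, of baseline-normalized fluorescence. Benchmarks: carbachol and DMSO controls.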

A short description of assay [7]: blockers of RIG-like receptor reporter activation – cell-based, Sendai virus stimulus, luciferase, 10K MLSCN set, TLR/RLR signaling modifier project, primary screen (AID 602276;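 active = inhibition at or above 50% at 10 µM; inactive = inhibition below 50%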;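 note: firefly luciferase from ISG56 promoter only with Renilla not read in this screen; 0% = Sendai virus plus DMSO and 100% = medium plus DMSO without virus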). As to conditions: HEK293 RL24 IRF3 luciferase reporter, at 10 µM, stronger effect = higher value.
Assay [8] can be described thus: TLR3 IRF3 reporter activation blockers – cell-based, poly I:C stimulus, luciferase, 10K MLSCN set, primary screen (AID 602277;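 active = inhibition of the reporter signal at or above 50%; inactive = inhibition below 50%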). The settings on record: HEK293-TLR3 RL24 IRF3 luciferase reporter, at 10 µM, stronger effect = higher value. (In a reporter assay the amount or activity of a reporter protein is the signal.)

Calls of active or inactive are those of the source.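 Rule for the calls, unless noted: active = visual image review flags a hit and inhibition of aggregation exceeds 20%; inconclusive = visual hit but inhibition at or below 20%; inactive = no hit on visual image review.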

Sequence of Muscarinic acetylcholine receptor M4 (Homo sapiens) (P08173 whole entry, looked up): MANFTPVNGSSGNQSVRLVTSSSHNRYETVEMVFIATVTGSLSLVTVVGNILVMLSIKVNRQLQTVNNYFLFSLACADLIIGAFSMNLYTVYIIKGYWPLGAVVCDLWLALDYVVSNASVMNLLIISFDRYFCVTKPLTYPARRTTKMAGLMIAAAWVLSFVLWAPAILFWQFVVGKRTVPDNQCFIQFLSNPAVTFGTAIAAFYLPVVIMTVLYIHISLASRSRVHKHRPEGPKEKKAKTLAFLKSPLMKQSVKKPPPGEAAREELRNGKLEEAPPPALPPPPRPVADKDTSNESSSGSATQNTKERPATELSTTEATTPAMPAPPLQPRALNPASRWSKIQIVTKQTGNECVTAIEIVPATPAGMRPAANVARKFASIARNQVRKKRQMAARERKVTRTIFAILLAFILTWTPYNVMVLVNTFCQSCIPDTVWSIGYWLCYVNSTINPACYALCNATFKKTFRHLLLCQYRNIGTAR
Sequence of Voltage-gated potassium channel subunit beta-2 (Rattus norvegicus) (P62483 whole entry, looked up): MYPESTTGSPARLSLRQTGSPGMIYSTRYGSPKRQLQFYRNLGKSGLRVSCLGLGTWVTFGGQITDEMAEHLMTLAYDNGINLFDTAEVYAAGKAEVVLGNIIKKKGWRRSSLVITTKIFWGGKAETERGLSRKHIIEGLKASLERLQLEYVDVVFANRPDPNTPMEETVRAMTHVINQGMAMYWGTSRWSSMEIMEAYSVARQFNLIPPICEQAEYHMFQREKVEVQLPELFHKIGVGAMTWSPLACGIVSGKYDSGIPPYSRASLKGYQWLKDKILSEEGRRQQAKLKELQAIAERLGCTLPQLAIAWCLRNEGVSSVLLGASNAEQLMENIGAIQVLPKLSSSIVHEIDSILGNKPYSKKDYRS

As for `CCN(c1ccc(OC)cc1)S(=O)(=O)c1ccc2c(c1)CCN2C(=O)CCC(=O)O`, the cell count in assay [1] was found to be 625. Also, the inhibition (usually the relative decrease from the control value, in per cent) was 8.3% (inactive) in assay [1], -35.6% (inactive) in assay [3], 14.1% (inactive) in assay [7] and 20.9% (inactive) in assay [8]. In addition, in assay [2], the inhibition of aggregation is -38.2% (inactive). In addition, the nuclei count in assay [2] is 92.1%; in assay [3], 115%. Further, the fluorescence slope is -0.454 (inactive) in assay [4] and 0.00631 (inactive) in assay [6]. Further, the NADPH fluorescence slope in assay [5] is 2.3e-05 (inactive).

In the case of `Cc1cc(C)n2cc(CSCc3ccco3)nc2n1`, the cell count in assay [1] stood at 566. Also, the inhibition in assay [1] is -13.6% (inactive); in assay [3], 18.2% (inactive); in assay [7], 11.1% (inactive); in assay [8] it was 8.26% (inactive). The inhibition of aggregation in assay [2] was 4.9% (inactive). The nuclei count in assay [2] is 89.3%; in assay [3], 88.2%. In addition, the values for the fluorescence slope in assay [4] and in assay [6] were -0.238 (inactive) and 0.00628 (inactive), respectively. The NADPH fluorescence slope in assay [5] is -2.7e-05 (inactive).

In the case of `CCCOc1ccc(N2C(=O)CC(NCCCN3CCC(C(N)=O)CC3)C2=O)cc1` (centres undefined), in assay [1], the cell count amounted to 322. For the same molecule, the inhibition is -0.7% (inactive) in assay [1], -32% (inactive) in assay [3], 19.4% (inactive) in assay [7] and 19.7% (inactive) in assay [8]. Further, the inhibition of aggregation in assay [2] is 9.6% (inactive). In addition, the nuclei count in assay [2] came to 121%; in assay [3] it was 110%. For the same molecule, the results for the fluorescence slope in assay [4] and in assay [6] were -0.429 (inactive) and 0.00445 (inactive), respectively. The NADPH fluorescence slope in assay [5] was -4.4e-05 (inactive).

Regarding `CCCN(CCC)c1nc2ccccc2n2c(C)nnc12`, the cell count in assay [1] worked out at 460. Also, the inhibition in assay [1] was 6.5% (inactive); in assay [3], -77.3% (inactive); in assay [7], 11.6% (inactive); in assay [8], 11.3% (inactive). For the same molecule, in assay [2], the inhibition of aggregation is -1.5% (inactive). Further, the results for the nuclei count in assay [2] and in assay [3] were 76.7% and 102%, respectively. Also, the values for the fluorescence slope in assay [4] and in assay [6] were -0.461 (inactive) and 0.00414 (inactive), respectively. In addition, in assay [5], the NADPH fluorescence slope is -3.2e-05 (inactive).

On to `CSC1=C(C#N)C(c2ccc(C)cc2)C2=C(CCCC2=O)N1` (centres undefined), for which, in assay [1], the cell count was 322. Besides, the inhibition in assay [1] was -15.9% (inactive); in assay [3], 17.3% (inactive); in assay [7], 8.18% (inactive); in assay [8], 19.7% (inactive). In addition, the inhibition of aggregation in assay [2] was -19.6% (inactive). The nuclei count worked out at 100% in assay [2] and 109% in assay [3]. Also, the fluorescence slope in assay [4] is -0.557 (inactive); in assay [6], 0.00661 (inactive). In assay [5], the NADPH fluorescence slope was -5.6e-05 (inactive).

On to `CC(=O)OCC(=O)c1ccc2ccn(C(C)=O)c2c1`, for which, in assay [1], the cell count was 544. For the same molecule, the inhibition in assay [1] was 1.6% (inactive); in assay [3], -19.1% (inactive); in assay [7], 4.56% (inactive); in assay [8] it was -8.58% (inactive). Besides, the inhibition of aggregation in assay [2] is -17.9% (inactive). In addition, the nuclei count in assay [2] stood at 102%; in assay [3], 95.5%. The fluorescence slope is -0.258 (inactive) in assay [4] and 0.00624 (inactive) in assay [6]. Besides, in assay [5], the NADPH fluorescence slope is -1.1e-05 (inactive).

For the molecule `O=C(Nc1ccccc1C(=O)N1CCOCC1)c1ccncc1`, the cell count in assay [1] was determined as 389. Moreover, the inhibition in assay [1] was 0.7% (inactive); in assay [3], -97.8% (inactive); in assay [7], 5.72% (inactive); in assay [8], 17.1% (inactive). Also, in assay [2], the inhibition of aggregation is 5.4% (inactive). Moreover, the nuclei count in assay [2] worked out at 107%; in assay [3], 105%. Besides, the fluorescence slope was -0.579 (inactive) in assay [4] and 0.00647 (inactive) in assay [6]. For the same molecule, the NADPH fluorescence slope in assay [5] is -3.8e-05 (inactive).

In the case of `O=C(Cc1c[nH]c2ccccc12)N1CCc2ccccc21`, in assay [1], the cell count was 236. In addition, the inhibition was 2.1% (inactive) in assay [1], -28.8% (inactive) in assay [3], -4.15% (inactive) in assay [7] and -44.5% (inactive) in assay [8]. For the same molecule, in assay [2], the inhibition of aggregation is 6.4% (inactive). Further, the nuclei count in assay [2] was found to be 90%; in assay [3] it was 93.8%. Besides, the results for the fluorescence slope in assay [4] and in assay [6] were -0.582 (inactive) and 0.00443 (inactive), respectively. Moreover, the NADPH fluorescence slope in assay [5] was -1e-05 (inactive).

For the molecule `COc1cccc(-c2nc(-c3ccc(NC(=O)Cc4ccccc4OC)cc3)no2)c1`, in assay [1], the cell count came out at 429. In addition, the inhibition in assay [1] was -1.8% (inactive); in assay [3], -68.2% (inactive); in assay [7], 13% (inactive); in assay [8], -45.2% (inactive). Further, in assay [2], the inhibition of aggregation was -12.3% (inactive). Further, the nuclei count in assay [2] stood at 95.4%; in assay [3], 116%. Moreover, the values for the fluorescence slope in assay [4] and in assay [6] were -0.561 (inactive) and 0.0119 (active), respectively. Further, the NADPH fluorescence slope in assay [5] is -1.4e-06 (inactive).

Take `Nc1nc(-c2ccccc2)cc(C(F)(F)F)n1`: the cell count in assay [1] was 457. The inhibition in assay [1] is -7.5% (inactive); in assay [3], -11.2% (inactive); in assay [7] it was 11% (inactive); in assay [8], 6.96% (inactive). The inhibition of aggregation in assay [2] was 1.3% (inactive). The figures for the nuclei count in assay [2] and in assay [3] were 98.1% and 107%, respectively. Further, the values for the fluorescence slope in assay [4] and in assay [6] were -0.571 (inactive) and 0.00753 (inactive), respectively. The NADPH fluorescence slope in assay [5] is 1.4e-06 (inactive).

Turning to `Cc1nnc2sc(-c3cccc(NC(=O)c4cccnc4)c3)nn12`, the cell count in assay [1] came out at 295. The inhibition was -6% (inactive) in assay [1], -54% (inactive) in assay [3], -21% (inactive) in assay [7] and -15.6% (inactive) in assay [8]. Further, in assay [2], the inhibition of aggregation was 5% (inactive). The nuclei count in assay [2] was found to be 89.2%; in assay [3] it was 108%. For the same molecule, the fluorescence slope is -0.346 (inactive) in assay [4] and 0.006 (inactive) in assay [6]. The NADPH fluorescence slope in assay [5] is 1.1e-05 (inactive).

Take `Cc1nc2ccccc2c(=O)n1/N=C/c1ccncc1`: the cell count in assay [1] was determined as 644. Also, the inhibition in assay [1] is -6.3% (inactive); in assay [3], -2.9% (inactive); in assay [7], -4.49% (inactive); in assay [8] it was 4.48% (inactive). Moreover, in assay [2], the inhibition of aggregation was -10.1% (inactive). For the same molecule, the values for the nuclei count in assay [2] and in assay [3] were 109% and 92.1%, respectively. For the same molecule, the fluorescence slope is -0.526 (inactive) in assay [4] and 0.00441 (inactive) in assay [6]. Besides, the NADPH fluorescence slope in assay [5] was -3.4e-05 (inactive).

Consider `COc1ccc(-c2cc3nc4n(c(=O)c3s2)CCC4)cc1`, for which, in assay [1], the cell count came out at 433. The inhibition is 3% (inactive) in assay [1], -96.4% (inactive) in assay [3], 12.2% (inactive) in assay [7] and -34.7% (inactive) in assay [8]. The inhibition of aggregation in assay [2] was 4.8% (inactive). Moreover, the nuclei count in assay [2] was 88.6%; in assay [3], 139%. Moreover, the fluorescence slope was -0.467 (inactive) in assay [4] and 0.0055 (inactive) in assay [6]. In addition, in assay [5], the NADPH fluorescence slope is -3.4e-05 (inactive).

In the case of `Cc1cc(NC(=O)CCC(=O)N(CC2CCCO2)C(C(=O)NC2CCCC2)c2ccccc2C)no1` (centres undefined), the cell count in assay [1] worked out at 341. Besides, the inhibition in assay [1] was 0% (inactive); in assay [3], -106% (inactive); in assay [7] it was 20.9% (inactive); in assay [8], 21.7% (inactive). The inhibition of aggregation in assay [2] was 26.9% (inactive). For the same molecule, the values for the nuclei count in assay [2] and in assay [3] were 63.6% and 117%, respectively. In addition, the values for the fluorescence slope in assay [4] and in assay [6] were -0.453 (inactive) and 0.00469 (inactive), respectively. In assay [5], the NADPH fluorescence slope is -5.7e-05 (inactive).
